Reference: paper PMC9078890 (RSC Advances, 2018)
Read-outs that look alike come from different tables or passages of the source.

Columns and labels:
PDGFRβ = PDGFRβ (Homo sapiens, UniProt P09619); experiment: Kinase selectivity profiling, HTRF kinEASE-TK; format: biochemical; details: relative to FAK
IGF-1R = IGF-1R (Homo sapiens, UniProt P08069); experiment: Kinase selectivity profiling, HTRF kinEASE-TK; format: biochemical; details: relative to FAK
PYK2 [1] = biological target: T1, PYK2 (Homo sapiens, UniProt Q14289); experiment: Kinase selectivity profiling, HTRF kinEASE-TK; format: biochemical
How it was run: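 HTRF KinEASE-TK format; enzyme level, reaction time and ATP level were optimised beforehand. Test compound in kinase buffer, at half-log serial dilutions from 100 µM top (final), was mixed with TK substrate-biotin and kinase. ATP was added to start the reaction, which ran at room temperature. Eu3+-cryptate TK antibody and streptavidin-XL665 (0.125 μM final) were added; TR-FRET was read after 1 h. Triplicates; IC50 from sigmoid dose-response fit.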

[2] = biological target: Truncated human FAK(PTK2) (Homo sapiens, UniProt Q05397); experiment: In vitro FAK inhibition, HTRF kinEASE-TK kinase assay; format: biochemical
EGFR = EGFR (Homo sapiens, UniProt P00533); experiment: biochemical; format: biochemical
PYK2 [3] = biological target: T1, PYK2; details: read-out: Reported IC50 PYK2; cited from earlier work

T1 sequence (Q14289 whole entry, species assumed): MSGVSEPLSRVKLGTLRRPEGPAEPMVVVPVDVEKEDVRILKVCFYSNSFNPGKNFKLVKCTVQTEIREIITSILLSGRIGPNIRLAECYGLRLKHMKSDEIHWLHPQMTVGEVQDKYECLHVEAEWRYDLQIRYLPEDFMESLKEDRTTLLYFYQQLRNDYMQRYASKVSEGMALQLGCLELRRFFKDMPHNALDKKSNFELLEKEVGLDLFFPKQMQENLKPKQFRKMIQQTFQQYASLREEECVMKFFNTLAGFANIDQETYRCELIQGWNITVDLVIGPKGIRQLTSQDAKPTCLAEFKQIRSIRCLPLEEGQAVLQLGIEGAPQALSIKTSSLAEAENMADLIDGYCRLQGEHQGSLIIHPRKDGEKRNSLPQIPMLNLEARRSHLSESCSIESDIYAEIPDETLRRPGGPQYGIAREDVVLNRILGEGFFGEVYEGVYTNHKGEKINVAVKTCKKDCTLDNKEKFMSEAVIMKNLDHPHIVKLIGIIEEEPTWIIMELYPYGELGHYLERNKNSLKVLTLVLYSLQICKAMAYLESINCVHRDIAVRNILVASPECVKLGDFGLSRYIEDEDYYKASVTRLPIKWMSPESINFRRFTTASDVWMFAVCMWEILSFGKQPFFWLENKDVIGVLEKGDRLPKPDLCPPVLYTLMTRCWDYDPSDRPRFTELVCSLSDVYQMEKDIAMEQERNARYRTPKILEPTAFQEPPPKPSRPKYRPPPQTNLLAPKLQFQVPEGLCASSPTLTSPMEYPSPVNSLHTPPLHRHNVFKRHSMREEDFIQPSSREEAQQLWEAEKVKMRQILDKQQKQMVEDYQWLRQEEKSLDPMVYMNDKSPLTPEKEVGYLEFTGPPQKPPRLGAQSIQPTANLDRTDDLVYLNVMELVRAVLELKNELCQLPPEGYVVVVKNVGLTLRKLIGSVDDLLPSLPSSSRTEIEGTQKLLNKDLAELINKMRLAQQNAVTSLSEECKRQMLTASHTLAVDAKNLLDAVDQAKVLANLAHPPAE
Truncated human FAK(PTK2), sequence (Q05397 376-1052): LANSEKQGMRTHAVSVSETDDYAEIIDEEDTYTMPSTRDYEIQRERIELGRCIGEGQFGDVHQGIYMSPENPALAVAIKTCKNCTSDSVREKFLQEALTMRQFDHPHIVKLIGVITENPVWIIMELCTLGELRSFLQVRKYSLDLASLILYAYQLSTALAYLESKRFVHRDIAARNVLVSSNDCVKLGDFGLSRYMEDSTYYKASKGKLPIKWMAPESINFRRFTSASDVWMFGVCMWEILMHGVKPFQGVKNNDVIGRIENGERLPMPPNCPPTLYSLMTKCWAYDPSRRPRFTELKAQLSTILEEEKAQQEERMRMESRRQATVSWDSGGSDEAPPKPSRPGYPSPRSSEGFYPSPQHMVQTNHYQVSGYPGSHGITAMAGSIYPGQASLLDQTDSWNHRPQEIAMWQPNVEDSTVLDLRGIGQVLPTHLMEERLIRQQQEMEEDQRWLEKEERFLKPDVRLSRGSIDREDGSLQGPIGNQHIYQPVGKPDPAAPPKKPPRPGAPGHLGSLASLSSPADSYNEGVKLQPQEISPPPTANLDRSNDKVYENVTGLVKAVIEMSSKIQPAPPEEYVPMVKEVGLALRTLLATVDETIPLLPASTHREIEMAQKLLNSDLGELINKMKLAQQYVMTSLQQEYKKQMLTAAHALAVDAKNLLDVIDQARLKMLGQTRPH
EGFR, sequence (P00533 25-1210, species assumed): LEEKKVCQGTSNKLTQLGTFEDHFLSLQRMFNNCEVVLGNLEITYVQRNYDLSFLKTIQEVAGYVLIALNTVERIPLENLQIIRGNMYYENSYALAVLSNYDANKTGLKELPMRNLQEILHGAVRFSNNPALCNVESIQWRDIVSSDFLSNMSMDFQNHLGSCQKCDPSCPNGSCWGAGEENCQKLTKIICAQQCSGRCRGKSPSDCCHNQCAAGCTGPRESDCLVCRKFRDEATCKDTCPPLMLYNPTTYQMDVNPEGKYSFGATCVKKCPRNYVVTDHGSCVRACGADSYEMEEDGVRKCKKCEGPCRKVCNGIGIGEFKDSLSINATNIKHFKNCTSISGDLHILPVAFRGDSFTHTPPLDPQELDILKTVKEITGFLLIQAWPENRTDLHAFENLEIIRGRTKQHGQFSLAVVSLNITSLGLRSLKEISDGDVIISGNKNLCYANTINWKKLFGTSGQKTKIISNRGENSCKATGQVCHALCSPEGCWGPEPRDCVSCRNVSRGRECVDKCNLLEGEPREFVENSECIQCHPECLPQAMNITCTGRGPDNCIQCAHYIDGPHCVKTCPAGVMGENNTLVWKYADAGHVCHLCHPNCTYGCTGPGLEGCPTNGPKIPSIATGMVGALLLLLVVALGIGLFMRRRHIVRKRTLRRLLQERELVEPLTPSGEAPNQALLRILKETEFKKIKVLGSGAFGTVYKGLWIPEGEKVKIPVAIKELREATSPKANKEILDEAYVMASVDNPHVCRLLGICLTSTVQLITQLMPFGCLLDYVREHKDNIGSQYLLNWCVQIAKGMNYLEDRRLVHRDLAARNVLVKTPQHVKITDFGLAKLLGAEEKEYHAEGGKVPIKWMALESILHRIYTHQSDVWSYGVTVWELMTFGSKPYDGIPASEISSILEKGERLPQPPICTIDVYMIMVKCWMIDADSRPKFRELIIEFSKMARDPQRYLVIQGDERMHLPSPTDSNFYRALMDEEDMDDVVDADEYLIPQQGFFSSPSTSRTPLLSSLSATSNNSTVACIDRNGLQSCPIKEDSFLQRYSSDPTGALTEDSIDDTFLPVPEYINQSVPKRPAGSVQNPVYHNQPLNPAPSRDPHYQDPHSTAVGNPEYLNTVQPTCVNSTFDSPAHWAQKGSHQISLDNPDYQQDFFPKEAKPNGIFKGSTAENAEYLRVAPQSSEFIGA
IGF-1R, sequence (P08069 31-1367, species assumed): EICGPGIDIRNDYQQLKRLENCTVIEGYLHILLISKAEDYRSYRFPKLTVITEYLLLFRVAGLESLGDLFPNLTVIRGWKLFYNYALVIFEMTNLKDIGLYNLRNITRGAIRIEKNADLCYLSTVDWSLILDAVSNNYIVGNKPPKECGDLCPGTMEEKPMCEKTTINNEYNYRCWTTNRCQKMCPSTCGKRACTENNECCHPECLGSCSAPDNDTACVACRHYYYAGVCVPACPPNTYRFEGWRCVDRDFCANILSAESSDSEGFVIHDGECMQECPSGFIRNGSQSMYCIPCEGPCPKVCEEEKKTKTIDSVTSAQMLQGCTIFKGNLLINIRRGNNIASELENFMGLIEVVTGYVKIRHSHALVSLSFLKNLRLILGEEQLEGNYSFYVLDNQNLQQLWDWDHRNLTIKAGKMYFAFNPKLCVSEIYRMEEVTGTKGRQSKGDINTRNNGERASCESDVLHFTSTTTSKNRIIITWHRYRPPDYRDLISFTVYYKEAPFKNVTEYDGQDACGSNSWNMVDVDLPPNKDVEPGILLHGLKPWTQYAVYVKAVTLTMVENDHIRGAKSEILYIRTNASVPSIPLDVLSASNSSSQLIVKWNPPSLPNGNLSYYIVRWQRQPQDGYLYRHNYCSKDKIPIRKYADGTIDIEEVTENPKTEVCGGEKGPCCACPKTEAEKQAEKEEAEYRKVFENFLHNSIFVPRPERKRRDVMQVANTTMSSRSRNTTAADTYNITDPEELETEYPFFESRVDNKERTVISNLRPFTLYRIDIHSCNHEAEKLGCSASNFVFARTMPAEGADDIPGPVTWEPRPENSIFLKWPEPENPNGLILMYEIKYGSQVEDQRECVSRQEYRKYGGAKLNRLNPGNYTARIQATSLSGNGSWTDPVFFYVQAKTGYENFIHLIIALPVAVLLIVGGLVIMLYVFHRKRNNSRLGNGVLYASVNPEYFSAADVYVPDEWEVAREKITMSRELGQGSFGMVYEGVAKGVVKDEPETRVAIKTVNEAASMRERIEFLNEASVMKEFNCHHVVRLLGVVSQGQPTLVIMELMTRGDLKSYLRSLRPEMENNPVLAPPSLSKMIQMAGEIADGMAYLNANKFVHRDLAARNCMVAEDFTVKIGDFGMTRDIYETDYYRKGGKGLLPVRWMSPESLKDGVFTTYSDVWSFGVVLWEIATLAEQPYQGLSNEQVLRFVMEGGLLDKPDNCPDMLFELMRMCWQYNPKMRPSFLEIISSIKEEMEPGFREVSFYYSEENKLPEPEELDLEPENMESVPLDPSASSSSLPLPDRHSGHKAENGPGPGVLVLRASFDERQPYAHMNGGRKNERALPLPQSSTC

Row | SMILES | selectivity against PDGFRβ (PDGFRβ) | selectivity against IGF-1R (IGF-1R) | IC50 (PYK2 [1]) [nM] | selectivity against PYK2 (PYK2 [1]; relative to FAK) [folds] | IC50 [2] [nM] | IC50 (EGFR) [nM] | selectivity against EGFR (EGFR; relative to FAK) [folds] | IC50 (PYK2 [3]) [nM] | IC50 (PYK2 [1]; read-out: IC50 ± SD PYK2, mean of three determinations) [nM]
1 | COc1ccc(Nc2nc(Nc3ccc(OCCOCCF)cc3)ncc2Br)cc1 [[^19F]2, 5-Bromo-N^2-(4-(2-(2-fluoroethoxy)ethoxy)phenyl)-N^4-(4-methoxyphenyl)pyrimidine-2,4-diamine] | more than 200 folds | more than 200 folds | 3560 ± 626 | 62.4 | 57.1 ± 8.3 | 4310 ± 562 | 75.5 |  | 
2 | COc1ccc(Nc2nc(Nc3ccc(OCCOCCOCCF)cc3)ncc2Br)cc1 [[^19F]3, 5-Bromo-N^2-(4-(2-(2-(2-fluoroethoxy)ethoxy)ethoxy)phenyl)-N^4-(4-methoxyphenyl)pyrimidine-2,4-diamine] |  |  |  |  | 1110 ± 60.9 |  |  |  | 
3 | CNC(=O)c1ccccc1Nc1nc(Nc2ccc(N3CCOCC3)cc2OC)ncc1Cl [NVP-TAE226, reference compound] |  |  |  |  |  |  |  | 3.5 ± 2.1 | 5.7 ± 1.4
